In paper PMC9186316 (Toxicological Sciences, 2019):
Where two headings read alike, the source gives them in different places.

Experiments:
uterus weight response = tested on: uterus weight response; set-up: species or system rat; settings: predicted and in vivo BMDL50 to BMDU50, rats
Outline: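 Generic rat PBK models used for reverse dosimetry of MCF-7 proliferation and YES concentration-response data. In vitro concentrations corrected for unbound fraction (RED in assay medium and rat serum; 10% FBS medium taken as half the 5% FBS fub), then converted to blood concentrations and dose levels. Literature uterotrophic data: absolute uterus weight increase, not body-weight normalised. BMR 50% over control; BMD50 with 95% BMDL50–BMDU50.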

[1] = format: in vitro ADME; settings: bovine; for recovery: in vitro MCF-7 proliferation assay medium containing 5% FBS; for fraction unbound: in vitro proliferation assay medium with 5% FBS
[2] = Rapid equilibrium dialysis, fraction unbound in rat serum; format: in vitro ADME; settings: for recovery: rat serum; for fraction unbound: serum
[3] = Generic PBK model evaluation: predicted versus reported Cmax in rat blood; settings: oral administration, rats
Outline: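 The generic PBK model predicted parent-compound blood concentration–time curves after single oral dosing in rats, using partition coefficients calculated from log Pow and hepatic clearance from rat liver S9. Doses matched those of the published in vivo kinetic studies. Predicted Cmax was compared with literature blood data, and the difference was expressed as a fold value.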

[4] = Hepatic clearance by substrate depletion in rat liver S9; format: in vitro ADME; settings: Sprague-Dawley, liver S9, pH 7.4
Outline: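 Rat liver S9 (pooled, male or female Sprague-Dawley, 0.5 mg/ml) was incubated with 3 µM substrate (added from a 100-fold DMSO stock). Sampling ran 0–90 min against cofactor-free controls, with UPLC quantification. CLint came from the linear part of ln(Ccompound/Ccontrol) versus time. Triplicates, 3 independent studies.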

Structure (SMILES) | Potency comparison from BMD50 values (Figure 8) (uterus weight response) | recovery [1] | fraction unbound [1] | recovery [2] | fraction unbound [2] | Difference in Cmax between the model predictions and the in vivo kinetic data [3] | microsomal CLint at 3 µM ([4]; female) | microsomal CLint at 3 µM ([4]; male)
CC(C)(c1ccc(O)cc1)c1ccc(O)cc1 [BPA, bisphenol A] | least potent |  |  |  |  |  |  | 
O=c1oc2cc(O)ccc2c2oc3cc(O)ccc3c12 [COU, coumestrol] |  | 79% | 0.69 ± 0.034 | 82% | 0.35 ± 0.07 | 2.2 fold |  | 
CC/C(=C(/CC)c1ccc(O)cc1)c1ccc(O)cc1 [DES, Diethylstilbestrol] | most potent | 79% | 0.74 ± 0.02 | 77% | 0.48 ± 0.08 |  |  | 
C[C@]12CC[C@@H]3c4ccc(O)cc4CC[C@H]3[C@@H]1CC[C@@H]2O [E2, 17β-estradiol] | most potent |  |  |  |  |  |  | 
C#C[C@]1(O)CC[C@H]2[C@@H]3CCc4cc(O)ccc4[C@H]3CC[C@@]21C [EE2, 17α-ethinylestradiol] | most potent | 86% | 0.72 ± 0.18 | 80% | 0.46 ± 0.03 |  |  | 
O=c1c(-c2ccc(O)cc2)coc2cc(O)cc(O)c12 [GEN, genistein] |  | 88% | 0.8 ± 0.04 | 83% | 0.07 ± 0.02 |  |  | 
COc1ccc(C(c2ccc(OC)cc2)C(Cl)(Cl)Cl)cc1 [MXC, methoxychlor] |  | 77% | 0.73 ± 0.29 | 76% | 0.27 ± 0.04 |  | 313 ± 5 µL/min/mg | 448 ± 8 µL/min/mg
